From PubChem BioAssay AID651846 (The Scripps Research Institute Molecular Screening Center, 2012)
pIC50: −log10 of the molar value. The source made the active and inactive calls.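 The calls were made as follows: active = IC50 at or below 10 µM; inactive = IC50 above 10 µM.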

These compounds were tested on CHO-S GAL4-VP16 UAS luciferase reporter, luminescence (assay: repression of VP16-driven reporter luminescence – CHO-S cells, counter-screen for NR2E3 agonist project, late-stage follow-up (AID 651846)).
Outline: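 Assay system: CHO-S cells transiently co-transfected with GAL4 DBD–VP16 fusion plus UAS pGL4.31 luciferase; Schedule: 24 h compound treatment, 37 °C; Measured by: One-Glo luminescence; Evaluation: percent inhibition of reporter luminescence scaled between controls; Compound: dose-response concentration series; Replication: triplicates.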
For `COc1ccc(S(=O)(=O)N2CCCCC2)cc1NC(=S)Nc1ccccc1`, the IC50 was > 39.8 µM (inactive).
With `Cc1ccc(-c2nc(NC(=O)CSc3nnnn3-c3ccccc3)ns2)cc1` the IC50 was > 39.8 µM (inactive).
`Cc1cnc(NC(=O)CCCc2nc3ccccc3s2)s1` was tested, and the IC50 was > 39.8 µM (inactive).
For `COc1ccc(NC2c3ccccc3C(=O)N2Cc2ccccc2Cl)cc1OC` (stereo unspecified), the IC50 was > 39.8 µM (inactive).
In the case of `O=c1c(Cl)c(N2CCN(c3ccc(F)cc3)CC2)cnn1C12CC3CC(CC(C3)C1)C2`, the IC50 was > 39.8 µM (inactive).
For `COc1cccc(NC(=O)CSc2nc3ncc(Br)cc3[nH]2)c1`, the IC50 was > 39.8 µM (inactive).
In the case of `COc1ccc(S(=O)(=O)N2CCCCC2)cc1NC(=S)Nc1cccc(Cl)c1C`, the IC50 was > 39.8 µM (inactive).
With `Cc1cccc(OCCCC(=O)Nc2nc3ccccc3[nH]2)c1` the IC50 was > 39.8 µM (inactive).
`Cc1ccnc(NC(=O)CSc2cc(=O)n(C)c3ccccc23)c1` was tested, and the IC50 was > 39.8 µM (inactive).
`O=C(O)CC1(CC(=O)Nc2cc(C(F)(F)F)cc(C(F)(F)F)c2)CCCCC1` gave a pIC50 of 5.11.
With `O=c1cc(N2CCN(c3cccc(Cl)c3)CC2)[nH]c(=O)n1C1CCCCC1` the IC50 was > 39.8 µM (inactive).
With `COc1cccc(N2CCN(c3nc(-c4ccccc4C)cc(=O)[nH]3)CC2)c1` the IC50 was > 39.8 µM (inactive).
`O=C(Nc1cccc(NC(=O)c2c(F)cccc2F)n1)c1c(F)cccc1F` was tested, and the IC50 was > 39.8 µM (inactive).
`O=C(CSc1nnnn1-c1ccc2c(c1)OCCO2)Nc1nc2c(s1)CCCC2` was tested, and the IC50 was > 39.8 µM (inactive).
With `Cc1cc(C)cc(NC(=O)CCc2nc3sc4c(c3c(=O)[nH]2)CCCC4)c1` the IC50 was > 39.8 µM (inactive).
With `Cc1ccc(NC(=O)CSc2nnnn2-c2ccc3c(c2)OCO3)cc1C` the IC50 was > 39.8 µM (inactive).
For `Cc1cccc(C(=O)N[C@H](C(=O)Nc2ncc(C)s2)C(C)C)c1`, the IC50 was > 39.8 µM (inactive).
For `Cc1cnc(NC(=O)Cc2ccc(Br)cc2)s1`, the IC50 was > 39.8 µM (inactive).
For `Cc1onc(-c2ccccc2Cl)c1C(=O)Nc1nc2c(s1)CCCC2`, the IC50 was > 39.8 µM (inactive).
For `Cc1ccc(CN2CC(C(=O)Nc3ncc(C)s3)CC2=O)cc1` (stereo unspecified), the IC50 was > 39.8 µM (inactive).
With `O=C(CSc1nnnn1-c1ccc(O)cc1)Nc1ccc(N2CCOCC2)c(Cl)c1` the IC50 was > 39.8 µM (inactive).
`NC(=O)c1nn(-c2ccccc2)nc1NC(=O)CSc1nnnn1-c1ccc(Cl)cc1` was tested, and the IC50 was > 39.8 µM (inactive).
In the case of `Cc1cnc(NC(=O)C2CC(=O)N(c3ccc4c(c3)OCCO4)C2)s1` (stereo unspecified), the IC50 was > 39.8 µM (inactive).
With `COc1ccc(OC)c(NC(=O)CSc2nnnn2-c2ccc3c(c2)OCO3)c1` the IC50 was > 39.8 µM (inactive).
In the case of `COc1ccc2c(CC(=O)Nc3ncc(C)s3)coc2c1`, the IC50 was > 39.8 µM (inactive).
In the case of `COc1cc2nc(CN3CC=C(c4ccccc4)CC3)[nH]c(=O)c2cc1OC`, the IC50 was > 39.8 µM (inactive).
